Values after ≈ are worked out from the molar mass of the structure shown. Active and inactive are the calls of the source. The calls are words filed in the database; no cut-off is given here.
What was measured:
Homo sapiens [1] = species on record: Homo sapiens; assay: Selectivity ratio of Ki for human OX1R expressed in CHOK1 cell membranes to Ki for human OX2R expressed in CHOK1 cell membranes; type: cell-based
How it was run: (§1)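 Radioligand competition binding used membranes from CHO-K1 cells overexpressing human OX1R or OX2R. […] The selectivity ratio is OX1R Ki divided by OX2R Ki.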

[2] = molecular target: T1, Orexin/Hypocretin receptor type 1 (Homo sapiens, UniProt O43613); assay: Antagonist activity at human OX1R expressed in CHOK1 cells assessed as reduction in orexin A-induced calcium flux preincubated followed by orexin A addition by FLIPR assays; type: functional, cell-based
T1 sequence (O43613 whole entry): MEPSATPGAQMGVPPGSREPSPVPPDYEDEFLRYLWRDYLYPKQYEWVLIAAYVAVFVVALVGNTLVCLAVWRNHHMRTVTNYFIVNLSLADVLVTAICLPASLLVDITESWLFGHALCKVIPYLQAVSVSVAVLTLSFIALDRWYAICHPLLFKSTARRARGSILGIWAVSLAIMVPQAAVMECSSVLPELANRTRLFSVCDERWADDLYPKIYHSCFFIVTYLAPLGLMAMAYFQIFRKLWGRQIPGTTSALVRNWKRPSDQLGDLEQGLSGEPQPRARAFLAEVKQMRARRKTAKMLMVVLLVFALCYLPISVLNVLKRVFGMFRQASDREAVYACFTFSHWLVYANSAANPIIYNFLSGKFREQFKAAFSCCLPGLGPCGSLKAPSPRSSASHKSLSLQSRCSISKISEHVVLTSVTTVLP

Homo sapiens [3] = species on record: Homo sapiens; assay: Selectivity ratio of IC50 for human OX1R expressed in CHOK1 cells to IC50 for human OX2R expressed in CHOK1 cells by FLIPR assay; type: cell-based
[4] = Time-dependent inhibition of CYP450 (unknown origin); type: ADME; conditions: human
Rattus norvegicus [5] = assay: Sleep promoting activity in rat assessed as increase in REM sleep at 0.5 to 3 mg/kg, po administered in mid active phase for 3 consecutive days by electroencephalogram/electromyogram analysis; type: functional, organism-based
How it was run: (§2)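 Rats carried implanted radio-telemetry devices for EEG/EMG polysomnography. Oral doses were 0.5 (n=16), 1 (n=14) or 3 mg/kg (n=12) versus vehicle (20% vitamin E TPGS). Dosing was at ZT18:00 (6 h after lights off) on 3 consecutive days in a balanced cross-over. Active wake, NREM and REM time was scored in 30-min bins, and all treatment days were averaged over 24 h.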

Rattus norvegicus [6] = assay: Sleep promoting activity in rat assessed as increase in NREM sleep at 0.5 to 3 mg/kg, po administered in mid active phase for 3 consecutive days by electroencephalogram/electromyogram analysis; type: functional, organism-based; how it was run: as §2
Orexin receptor type 2 [7] = molecular target: T2, Orexin receptor type 2 (Homo sapiens, UniProt O43614); assay: Antagonist activity at human OX2R expressed in CHOK1 cells assessed as reduction in orexin A-induced calcium flux preincubated followed by orexin A addition by FLIPR assays; type: functional, cell-based
T2 sequence (O43614 whole entry): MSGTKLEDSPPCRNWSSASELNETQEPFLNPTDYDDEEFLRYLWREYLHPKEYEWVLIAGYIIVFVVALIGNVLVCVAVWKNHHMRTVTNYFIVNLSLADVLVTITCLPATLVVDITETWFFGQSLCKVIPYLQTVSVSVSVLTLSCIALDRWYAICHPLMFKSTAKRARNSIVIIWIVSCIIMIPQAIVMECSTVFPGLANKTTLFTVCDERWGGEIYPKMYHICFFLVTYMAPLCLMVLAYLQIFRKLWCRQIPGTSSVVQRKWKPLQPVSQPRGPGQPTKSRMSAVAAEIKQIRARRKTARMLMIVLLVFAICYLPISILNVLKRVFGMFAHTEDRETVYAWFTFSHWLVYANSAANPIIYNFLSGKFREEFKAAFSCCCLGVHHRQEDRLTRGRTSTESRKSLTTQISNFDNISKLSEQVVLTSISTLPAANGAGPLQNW

[8] = Solubility of the compound in pH 1.8 SGF at 0.1 mg/ml after 15 mins by reverse-phase chromatography; type: physicochemical; conditions: simulated gastric fluid (SGF)
How it was run: (§3)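 Compound at […] was stirred at 80 rpm in SGF (0.01 N HCl, 0.9 wt.% NaCl, pH 1.8) or FASSIF (3 mM sodium taurocholate, 0.75 mM lecithin, 100 mM NaCl, NaOH/NaH₂PO₄, pH 6.5). It was then centrifuged at 14k rpm for 15 min.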

[9] = Solubility of the compound in pH 6.5 FASSIF at 0.1 mg/ml after 15 mins by reverse-phase chromatography; type: physicochemical; conditions: fasted state simulated intestinal fluid (FaSSIF); how it was run: as §3
Rattus norvegicus [10] = assay: Sleep promoting activity in po dosed rat assessed as attenuation of active wake administered in mid active phase for 3 consecutive days measured up to 2 hrs post dose by electroencephalogram/electromyogram analysis; type: functional, organism-based; how it was run: as §2
Mus musculus [11] = assay: Sleep promoting activity in mouse assessed as increase in REM sleep at 30 mg/kg, po administered in late active phase for 5 consecutive days by electroencephalogram/electromyogram analysis
Mus musculus [12] = assay: Sleep promoting activity in mouse assessed as increase in NREM sleep at 30 mg/kg, po administered in late active phase for 5 consecutive days by electroencephalogram/electromyogram analysis
[13] = system: OX2R knockout mouse (Mus musculus); assay: Sleep promoting activity in OX2R knockout mouse assessed as increase in NREM sleep at 30 mg/kg, po administered in late active phase for 5 consecutive days by electroencephalogram/electromyogram analysis
[14] = system: OX2R knockout mouse (Mus musculus); assay: Sleep promoting activity in OX2R knockout mouse assessed as attenuation of active wake at 30 mg/kg, po administered in late active phase for 5 consecutive days by electroencephalogram/electromyogram analysis
Mus musculus [15] = assay: Sleep promoting activity in mouse assessed as attenuation of active wake at 30 mg/kg, po administered in late active phase for 5 consecutive days measured up to 1.5 hrs post dose by electroencephalogram/electromyogram analysis
[16] = molecular target: T3, Nuclear receptor subfamily 1 group I member 2 (Homo sapiens, UniProt O75469); assay: Inhibition of PXR (unknown origin); type: ADME
T3 sequence (O75469 whole entry): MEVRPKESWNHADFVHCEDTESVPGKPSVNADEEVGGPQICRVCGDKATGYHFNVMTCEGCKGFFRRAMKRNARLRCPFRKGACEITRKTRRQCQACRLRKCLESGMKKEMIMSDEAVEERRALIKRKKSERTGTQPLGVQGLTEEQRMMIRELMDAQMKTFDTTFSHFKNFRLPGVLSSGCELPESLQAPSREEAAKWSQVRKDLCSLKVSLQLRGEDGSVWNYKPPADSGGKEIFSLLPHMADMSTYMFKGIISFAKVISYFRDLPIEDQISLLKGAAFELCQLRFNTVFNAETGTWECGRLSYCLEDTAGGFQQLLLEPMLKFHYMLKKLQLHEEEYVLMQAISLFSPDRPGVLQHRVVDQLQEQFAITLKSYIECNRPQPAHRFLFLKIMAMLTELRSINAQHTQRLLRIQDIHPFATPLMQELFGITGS

[17] = molecular target: T1, Orexin/Hypocretin receptor type 1; assay: Displacement of [3H](S)-N-(biphenyl-2-yl)-1-(2-(1-methyl-1H-benzo[d]imidazol-2-ylthio)acetyl)pyrrolidine-2-carboxamide from human OX1R expressed in CHOK1 cell membranes
How it was run: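 Radioligand competition binding used membranes from CHO-K1 cells overexpressing human OX1R or OX2R. The selectivity ratio is OX1R Ki divided by OX2R Ki.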

Orexin receptor type 2 [18] = molecular target: T2, Orexin receptor type 2; assay: Displacement of [3H](S)-N-(2-(1H-pyrrol-1-yl)phenyl)-1-(2-(1-methyl-1H-benzo[d]imidazol-2-ylthio)acetyl)pyrrolidine-2-carboxamide from human OX2R expressed in CHOK1 cell membranes; how it was run: as §1

Row | Compound | Ki [17] | Ki (Orexin receptor type 2 [18]) | Ratio Ki (Homo sapiens [1]) | IC50 [2] | Ratio IC50 (Homo sapiens [3]) | further results
1 | Cc1c(C#N)ccnc1O[C@@H]1CC[C@@H](C)N(C(=O)c2ccccc2C(F)(F)F)C1 |  |  | 373 | 4960 nM | 236 | 
2 | Cc1c(C#N)ccnc1O[C@@H]1CC[C@@H](C)N(C(=O)c2ccccc2N2CCCC2)C1 |  |  | 232 | 3100 nM | 107 | TDI [4]: Active
3 | C[C@@H]1CC[C@@H](Oc2cc(C#N)ccn2)CN1C(=O)c1ccccc1-n1nccn1 |  |  | 518 | 3200 to 3830 nM | 295 to 356 | Activity (Rattus norvegicus [5]): Active; Activity (Rattus norvegicus [6]): Active; IC50 (Orexin receptor type 2 [7]): 9 to 13 nM; solubility at 0.25 h [8]: 13.7 µg/mL (≈ 35.3 µM); solubility at 0.25 h [9]: 13.5 µg/mL (≈ 34.8 µM); Activity (Rattus norvegicus [10]): Dose-dependent effect; Activity (Mus musculus [11]): Active; Activity (Mus musculus [12]): Active; Activity [13]: inactive; Activity [14]: inactive; Activity (Mus musculus [15]): Active
4 | COc1ccc(C(=O)N2C[C@H](Oc3nccc(C#N)c3C)CC[C@H]2C)c(-n2nccn2)n1 |  |  | 1190 | 5930 nM | 282 | inhibition (INH) [16]: Active
5 | Cc1c(C#N)ccnc1O[C@@H]1CC[C@@H](C)N(C(=O)c2ccccc2-n2nccn2)C1 |  |  | 285 | 996 nM | 125 | 
6 | COc1ccc(C(=O)N2C[C@H](Oc3nccc(C#N)c3C)CC[C@H]2C)c(C2CC2)n1 |  |  |  |  |  | TDI [4]: Active
7 | Cc1c(C#N)ccnc1O[C@@H]1CC[C@@H](C)N(C(=O)c2cccnc2-c2ccccc2)C1 |  |  | 434 | 4670 nM | 180 | 
8 | COC(=O)c1cccnc1N[C@@H]1CC[C@@H](C)N(C(=O)c2ccccc2-n2nccn2)C1 | 12 nM | 0.4 nM | 30 | 69 nM | 2 | 
9 | Cc1c(C#N)ccnc1O[C@@H]1CC[C@@H](C)N(C(=O)c2ccccc2-n2ncnn2)C1 |  |  | 358 | 4590 nM | 596 | 
10 | CC(=O)Nc1cc(C(=O)N2C[C@H](Oc3nccc(C#N)c3C)CC[C@H]2C)c(-c2ccccc2)cn1 | 10 nM | 0.7 nM | 14 | 71 nM | 2 | IC50 (Orexin receptor type 2 [7]): 38 nM
11 | Cc1c(C#N)ccnc1O[C@@H]1CC[C@@H](C)N(C(=O)c2ccc(Br)nc2-n2nccn2)C1 |  |  | 326 | > 10000 nM | > 345 | 
12 | CCOc1ccccc1C(=O)N1C[C@H](Oc2nccc(C#N)c2C)CC[C@H]1C |  |  | 849 | 2100 nM | 350 | inhibition (INH) [16]: Active
13 | C[C@@H]1CC[C@@H](Nc2cc(C#N)ccn2)CN1C(=O)c1ccccc1-n1nccn1 | 287 nM | 0.9 nM | 319 | 1740 nM | 60 | 
14 | COc1ccc(C(=O)N2C[C@H](Oc3nccc(C#N)c3C)CC[C@H]2C)c(SC)n1 |  |  | 1260 | > 10000 nM | > 455 | TDI [4]: Active
15 | COC(=O)c1ccnc(O[C@@H]2CC[C@@H](C)N(C(=O)c3ccccc3-n3nccn3)C2)c1 |  |  | 80 |  | 82 | 
16 | Cc1c(C#N)ccnc1O[C@@H]1CC[C@@H](C)N(C(=O)c2ccccc2C2CC2)C1 |  |  | 741 | 1740 nM | 193 | 
17 | COc1ccc(C(=O)N2C[C@H](Oc3nccc(C#N)c3C)CC[C@H]2C)c(-n2nccn2)c1 |  |  |  |  |  | inhibition (INH) [16]: Active

The next lines start with results.

Row | Ki [17] | Ki (Orexin receptor type 2 [18]) | Compound | Ratio Ki (Homo sapiens [1]) | IC50 [2] | Ratio IC50 (Homo sapiens [3]) | further results
18 | 569 nM |  | C[C@@H]1CC[C@@H](Oc2cc(C#N)ccn2)CN1C(=O)c1ccccc1-c1ncccn1 | 438 |  | 175 | solubility at 0.25 h [8]: 680 µg/mL (≈ 1700 µM); solubility at 0.25 h [9]: 660 µg/mL (≈ 1650 µM)
19 | 834 nM | 2.2 nM | C[C@@H]1CC[C@@H](Oc2nccc3c2C(=O)OC3(C)C)CN1C(=O)c1ccccc1-n1nccn1 | 379 |  | 414 | 
20 |  | 0.5 nM | COC(=O)c1c(C#N)ccnc1O[C@@H]1CC[C@@H](C)N(C(=O)c2ccccc2-n2nccn2)C1 | 112 |  | 39 | 
21 | 12 nM | 0.6 nM | CC(=O)Nc1ccc(-c2ccccc2)c(C(=O)N2C[C@H](Oc3nccc(C#N)c3C)CC[C@H]2C)n1 | 20 | 74 nM | 2 | IC50 (Orexin receptor type 2 [7]): 38 nM
22 | 6.3 nM | 0.8 nM | COC(=O)c1cccnc1S[C@@H]1CC[C@@H](C)N(C(=O)c2ccccc2-n2nccn2)C1 | 8 |  | 2 | 
23 | 324 nM | 1.7 nM | C[C@@H]1CC[C@@H](Sc2cc(C#N)ccn2)CN1C(=O)c1ccccc1-n1nccn1 | 191 |  | 109 | IC50 (Orexin receptor type 2 [7]): 13 nM
24 | 66 nM | 2.5 nM | COC(=O)c1cccnc1O[C@@H]1CC[C@@H](C)N(C(=O)c2ccccc2-n2nccn2)C1 | 26 | 309 nM | 9 | IC50 (Orexin receptor type 2 [7]): 35 nM

— ChEMBL document CHEMBL3997828, “Investigation of orexin-2 selective receptor antagonists: Structural modifications resulting in dual orexin receptor antagonists” (Bioorg Med Chem Lett, 2017)
